{"source": "ChEMBL document CHEMBL4330068", "about": "“Design, synthesis and evaluation of pentacycloundecane and hexacycloundecane propargylamine derivatives as multifunctional neuroprotective agents” (Eur J Med Chem, 2019)", "key": {"SH-SY5Y [1]": {"system": "SH-SY5Y", "assay": "Neuroprotective activity in human SH-SY5Y cells assessed as reduction in MPP+ induced cytotoxicity by measuring cell viability at 1 uM preincubated for 2 hrs followed by MPP+ addition and measured after 48 hrs by MTT assay (reference value: 45%)", "format": "functional"}, "[2]": {"target": "T1, Amine oxidase [flavin-containing] A (Homo sapiens, UniProt P21397)", "T1 sequence (P21397 whole entry)": "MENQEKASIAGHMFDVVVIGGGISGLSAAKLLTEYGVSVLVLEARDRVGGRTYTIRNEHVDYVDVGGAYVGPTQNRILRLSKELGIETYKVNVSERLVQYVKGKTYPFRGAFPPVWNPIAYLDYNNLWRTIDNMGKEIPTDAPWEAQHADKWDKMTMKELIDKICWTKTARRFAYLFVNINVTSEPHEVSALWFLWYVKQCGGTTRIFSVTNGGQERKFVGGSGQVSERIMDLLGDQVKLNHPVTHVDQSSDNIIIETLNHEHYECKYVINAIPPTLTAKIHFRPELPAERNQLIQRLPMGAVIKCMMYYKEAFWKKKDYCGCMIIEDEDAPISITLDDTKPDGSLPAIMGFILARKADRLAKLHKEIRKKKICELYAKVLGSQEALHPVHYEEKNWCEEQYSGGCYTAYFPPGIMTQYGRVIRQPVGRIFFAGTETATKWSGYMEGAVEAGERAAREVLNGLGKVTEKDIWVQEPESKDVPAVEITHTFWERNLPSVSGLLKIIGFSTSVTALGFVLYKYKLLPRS", "assay": "Inhibition of recombinant human MAO-A using kynuramine as substrate after 20 mins by fluorescence assay"}, "SH-SY5Y [3]": {"system": "SH-SY5Y", "assay": "Neuroprotective activity in human SH-SY5Y cells assessed as reduction in MPP+ induced cytotoxicity at 5 to 10 uM preincubated for 2 hrs followed by MPP+ addition measured after 48 hrs by MTT assay", "format": "functional, cell-based"}, "[4]": {"assay": "Cytotoxicity against human SH-SY5Y cells assessed as cell viability at 10 uM after 48 hrs by MTT assay (reference value: 100%)", "format": "cell-based", "conditions": "read-out: Activity", "method_in_brief": "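SH-SY5Y cells exposed to compound at 10, 50 or 100 µM for 48 h; viability by MTT, read spectrophotometrically. DMSO vehicle-treated cells set as 100% viability. Mean ± SEM, n = 3 with four fields per repeat; ANOVA.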"}, "[5]": {"target": "T2, Amine oxidase [flavin-containing] B (Homo sapiens, UniProt P27338)", "T2 sequence (P27338 whole entry)": "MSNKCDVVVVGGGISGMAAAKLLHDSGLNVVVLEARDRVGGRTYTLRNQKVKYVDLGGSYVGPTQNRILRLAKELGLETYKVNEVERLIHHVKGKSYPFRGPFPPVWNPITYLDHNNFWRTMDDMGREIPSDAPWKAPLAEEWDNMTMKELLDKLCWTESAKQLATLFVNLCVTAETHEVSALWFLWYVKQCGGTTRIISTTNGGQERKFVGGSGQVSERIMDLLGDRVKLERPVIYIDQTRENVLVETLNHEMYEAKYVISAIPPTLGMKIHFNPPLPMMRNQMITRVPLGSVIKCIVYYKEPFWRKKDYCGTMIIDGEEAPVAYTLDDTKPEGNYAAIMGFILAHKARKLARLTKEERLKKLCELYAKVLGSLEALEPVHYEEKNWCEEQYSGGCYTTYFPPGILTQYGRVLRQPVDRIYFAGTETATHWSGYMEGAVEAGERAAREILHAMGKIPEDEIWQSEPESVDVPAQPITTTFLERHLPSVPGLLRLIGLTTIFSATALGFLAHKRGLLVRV", "assay": "Inhibition of recombinant human MAO-B using kynuramine as substrate after 20 mins by fluorescence assay"}, "[6]": {"target": "Glutamate [NMDA] receptor (Homo sapiens) (UniProt Q05586+Q12879+Q13224+O15399+O60391+Q14957+Q8TCU5)", "assay": "Antagonist activity at NMDA receptor in human SH-SY5Y cells assessed as reduction in NMDA/glycine-stimulated calcium influx at 10 uM preincubated for 30 mins in presence of Mag-Fura-2/AM dye followed by NMDA/glycine stimulation and measured over 35 secs by fluorescence assay (reference value: 100%)", "format": "cell-based", "method_in_brief": "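SH-SY5Y cells loaded with ratiometric Ca indicator Mag-Fura-2/AM, incubated with compound at 10 µM for 30 min at 37 °C, then stimulated with concentrated NMDA/glycine solution; fluorescence change from cytosolic Ca rise read on plate reader. % NMDAr inhibition calculated relative to MK-801 (10 µM); DMSO vehicle. Mean of at least 9 independent experiments.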"}, "[7]": {"target": "T1, Amine oxidase [flavin-containing] A", "assay": "Irreversible inhibition of recombinant human MAO-A at 2 times IC50 preincubated up to 60 mins followed by kynuramine substrate addition and measured after 20 mins by fluorescence assay", "method_in_brief": "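Recombinant human MAO-A is preincubated with inhibitor for 0, 15, 30 or 60 min, then the kynuramine reaction is started. Residual oxidation rate is read as 4-hydroxyquinoline fluorescence (RFU). Results are the mean of three independent experiments.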"}, "[8]": {"target": "T2, Amine oxidase [flavin-containing] B", "assay": "Reversible inhibition of recombinant human MAO-B at 2 times IC50 preincubated up to 60 mins followed by kynuramine substrate addition and measured after 20 mins by fluorescence assay"}, "[9]": {"target": "Voltage-gated L-type calcium channel (Homo sapiens, UniProt Q13936+Q13698+Q01668+O60840)", "assay": "Inhibition of voltage-dependent L-type calcium channel in human SH-SY5Y cells assessed as reduction in KCl-stimulated calcium influx at 100 uM preincubated for 30 mins in presence of Mag-Fura-2/AM dye followed by KCl stimulation and measured over 35 secs by fluorescence assay", "format": "cell-based", "conditions": "35 s"}, "[10]": {"target": "T2, Amine oxidase [flavin-containing] B", "assay": "Inhibition of recombinant human MAO-B using kynuramine as substrate after 20 mins by fluorescence assay relative to control", "method_in_brief": "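Recombinant human MAO-B oxidises kynuramine. The product, 4-hydroxyquinoline, is read by fluorescence in the supernatant (excitation 310 nm, emission 400 nm).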"}}, "note": "Activity calls are given as the source filed them. No cut-off for these calls is given here."}
{"smiles": "Nc1ccc(CN2C3C4C5CC6C7C5C3C7C2(O)C64)cc1", "note": "(stereo unspecified)", "values": [{"measurement": "Activity", "setting": "SH-SY5Y [1]", "result": 31, "unit": "%"}, {"measurement": "IC50", "setting": "[2]", "result": "> 100", "unit": "µM"}, {"measurement": "Activity", "setting": "SH-SY5Y [3]", "result": "Active"}, {"measurement": "viability at 48 h, 10 µM", "setting": "[4]", "result": 101, "unit": "%"}, {"measurement": "IC50", "setting": "[5]", "result": "> 100", "unit": "µM"}, {"measurement": "inhibition", "setting": "[6]", "result": 11.9, "unit": "%"}]}
{"smiles": "C#CCNCc1ccc(CNC23OC4C5C6CC(C7C6C4C72)C53)cc1", "note": "(stereo unspecified)", "values": [{"measurement": "inhibition", "setting": "[6]", "result": 31.4, "unit": "%"}]}
{"smiles": "Nc1ccc(CNC23OC4C5C6CC(C7C6C4C72)C53)cc1", "note": "(stereo unspecified)", "values": [{"measurement": "inhibition", "setting": "[6]", "result": "inactive"}]}
{"smiles": "C#CCNCc1ccc(C/N=C2/C3C4CC5C6C4C2C6C2(OCCO2)C53)cc1", "note": "(stereo unspecified)", "values": [{"measurement": "inhibition", "setting": "[6]", "result": 88.3, "unit": "%"}]}
{"smiles": "Nc1ccc(C/N=C2/C3C4CC5C6C4C2C6C2(OCCO2)C53)cc1", "note": "(stereo unspecified)", "values": [{"measurement": "inhibition", "setting": "[6]", "result": 63.1, "unit": "%"}]}
{"smiles": "NCc1ccc(C/N=C2/C3C4CC5C6C4C2C6C2(OCCO2)C53)cc1", "note": "(stereo unspecified)", "values": [{"measurement": "inhibition", "setting": "[6]", "result": 49.5, "unit": "%"}]}
{"smiles": "C#CCNCc1ccc(CN2C3C4C5CC6C7C5C3C7C2(O)C64)cc1", "note": "(stereo unspecified)", "values": [{"measurement": "Activity", "setting": "SH-SY5Y [1]", "result": 43, "unit": "%"}, {"measurement": "inhibition (INH)", "setting": "[7]", "result": "Active"}, {"measurement": "inhibition (INH)", "setting": "[8]", "result": "Active"}, {"measurement": "IC50", "setting": "[2]", "result": 56.2, "unit": "µM"}, {"measurement": "Activity", "setting": "SH-SY5Y [3]", "result": "Active"}, {"measurement": "viability at 48 h, 10 µM", "setting": "[4]", "result": 98, "unit": "%"}, {"measurement": "IC50", "setting": "[5]", "result": 3.8, "unit": "µM"}, {"measurement": "inhibition", "setting": "[6]", "result": 0.6, "unit": "%"}]}
{"smiles": "NCc1ccc(CNC2C3C4CC5C6C4C2C6C2(OCCO2)C53)cc1", "note": "(stereo unspecified)", "values": [{"measurement": "inhibition", "setting": "[6]", "result": "inactive"}]}
{"smiles": "COCCOC(=O)C1=C(C)NC(C)=C(C(=O)OC(C)C)C1c1cccc([N+](=O)[O-])c1", "note": "(stereo unspecified)", "values": [{"measurement": "inhibition", "setting": "[6]", "result": "inactive"}]}
{"smiles": "NCc1ccc(CN2C3C4C5CC6C7C5C3C7C2(O)C64)cc1", "note": "(stereo unspecified)", "values": [{"measurement": "Activity", "setting": "SH-SY5Y [1]", "result": 46, "unit": "%"}, {"measurement": "IC50", "setting": "[2]", "result": "> 100", "unit": "µM"}, {"measurement": "Activity", "setting": "SH-SY5Y [3]", "result": "Active"}, {"measurement": "viability at 48 h, 10 µM", "setting": "[4]", "result": 107, "unit": "%"}, {"measurement": "IC50", "setting": "[5]", "result": "> 100", "unit": "µM"}, {"measurement": "inhibition", "setting": "[6]", "result": 59, "unit": "%"}]}
{"smiles": "c1cc(C/N=C2\\C3C4CC5C6C4C2C6C2(OCCO2)C53)ccc1C/N=C1/C2C3CC4C5C3C1C5C1(OCCO1)C42", "note": "(stereo unspecified)", "values": [{"measurement": "inhibition", "setting": "[6]", "result": 70.5, "unit": "%"}]}
{"smiles": "C#CCNC12OC3C4C5CC(C6C5C3C61)C42", "note": "(stereo unspecified)", "values": [{"measurement": "inhibition (INH)", "setting": "[9]", "result": "Not Active"}, {"measurement": "inhibition", "setting": "[6]", "result": "inactive"}]}
{"smiles": "ClCc1ccc(CNC23OC4C5C6CC(C7C6C4C72)C53)cc1", "note": "(stereo unspecified)", "values": [{"measurement": "inhibition", "setting": "[6]", "result": 26.1, "unit": "%"}]}
{"smiles": "C#CCN1C2C3C4CC5C6C4C2C6C1(O)C53", "note": "(stereo unspecified)", "values": [{"measurement": "inhibition (INH)", "setting": "[10]", "result": 6, "unit": "%"}, {"measurement": "inhibition (INH)", "setting": "[9]", "result": "Not Active"}, {"measurement": "inhibition", "setting": "[6]", "result": 4, "unit": "%"}]}
{"smiles": "C#CCNCc1ccc(CNC2C3C4CC5C6C4C2C6C2(OCCO2)C53)cc1", "note": "(stereo unspecified)", "values": [{"measurement": "inhibition", "setting": "[6]", "result": 63.9, "unit": "%"}]}
{"smiles": "c1ccc(CNC23OC4C5C6CC(C7C6C4C72)C53)cc1", "note": "(stereo unspecified)", "values": [{"measurement": "Activity", "setting": "SH-SY5Y [1]", "result": 66, "unit": "%"}, {"measurement": "IC50", "setting": "[2]", "result": "> 100", "unit": "µM"}, {"measurement": "Activity", "setting": "SH-SY5Y [3]", "result": "Active"}, {"measurement": "viability at 48 h, 10 µM", "setting": "[4]", "result": 86, "unit": "%"}, {"measurement": "IC50", "setting": "[5]", "result": "> 100", "unit": "µM"}, {"measurement": "inhibition", "setting": "[6]", "result": 32.5, "unit": "%"}]}
